Measurements from ChEMBL document CHEMBL1144103, “Biologically active secondary metabolites from fungi. 12.(1) oidiolactones A-F, labdane diterpene derivatives isolated from oidiodendron truncata” (1999).

How the values were obtained:
Format in all cases: functional
[1] = system: [Chlorella] fusca; assay: Herbicidal activity against Chlorella fusca at 10 mg/mL by agar diffusion test; settings: Scenedesmus fuscus; read-out: IZ
In short: (§1)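 Agar diffusion test. Activity is scored on a 1-4 scale by the radius of the inhibition zone: 1-10 mm = 1, 10-20 mm = 2, 20-30 mm = 3, 30-40 mm = 4.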

[2] = system: Microbotryum violaceum; assay: Antifungal activity against Ustilago violacea at 10 mg/mL by agar diffusion test; settings: read-out: IZ; in short: as §1
[3] = system: Priestia megaterium; assay: Antibacterial activity against Bacillus megaterium at 10 mg/mL by agar diffusion test; settings: read-out: IZ; in short: as §1
[4] = system: Aspergillus pseudoglaucus; assay: Antifungal activity against Eurotium repens at 10 mg/mL by agar diffusion test; settings: read-out: IZ; in short: as §1
[5] = system: Escherichia coli; assay: Antibacterial activity against Escherichia coli at 10 mg/mL by agar diffusion test; settings: read-out: IZ; in short: as §1
[6] = system: Lepidium sativum; assay: Herbicidal activity against Lepidium sativum assessed as growth inhibition at 10 mg/mL relative to control
[7] = system: Lemna minor; assay: Herbicidal activity against Lemna minor assessed as growth inhibition at 10 mg/mL after 1 and 6 days relative to control
In short: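 Lemna minor growth inhibition. 10 mg of sample is dissolved in 0.05 mL MeOH plus 0.05 mL acetone and added to 10 mL test medium (growth medium without sucrose) in 5 cm Petri dishes, each holding 15 plants. Plants are scored after 1 and 6 days.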

[8] = system: Mycotypha microspora; assay: Antifungal activity against Mycotypha microspora at 10 mg/mL by agar diffusion test; settings: read-out: IZ; in short: as §1

Structure (SMILES) | zone of inhibition at 10000 µg/mL [1] | zone of inhibition at 10000 µg/mL [2] | zone of inhibition at 10000 µg/mL [3] | zone of inhibition at 10000 µg/mL [4] | zone of inhibition at 10000 µg/mL [5] | inhibition at 10000 µg/mL [6] | inhibition at 10000 µg/mL [7] | zone of inhibition at 10000 µg/mL [8]
CO[C@H]1OC(=O)C=C2C1=C[C@H]1OC(=O)[C@@]3(C)CCC[C@@]2(C)[C@@H]13 | 20 mm | 30 mm | 1 mm | – | – | – | – | –
CO[C@H]1OC(=O)C=C2[C@@]13O[C@@H]3[C@H]1OC(=O)[C@@]3(C)CCC[C@@]2(C)[C@@H]13 | 10 mm | 10 mm | 1 mm | 1 mm | 0 mm | 100% | > 90% | 1 mm
C[C@@]12CCC[C@]3(C)C4=CC(=O)O[C@@H](O)[C@]45O[C@@H]5[C@@H](OC1=O)[C@@H]23 [OIDIOLACTONE D] | 1 mm | 1 mm | 0 mm | 1 mm | 0 mm | – | – | 1 mm
C[C@]12CCC[C@](C)(C(=O)O)[C@@H]1C=C[C@]1(O)COC(=O)C[C@H]21 [OIDIOLACTONE E] | 1 mm | 1 mm | 0 mm | 1 mm | 0 mm | – | – | 0 mm
